Measurements from ChEMBL document CHEMBL4706565, “Anti-glioma effects of 2-aminothiophene-3-carboxamide derivatives, ANO1 channel blockers” (Eur J Med Chem, 2020).
Values belong to the compound of their own block, whether it stands above or below them. Calls of active or inactive are those of the source. The calls are words filed in the database; no cut-off is given here.

Key:
U-251 [1] = test: Inhibition of colony formation in human U251 cells at 10 uM incubated for 14 days by crystal violet dye based assay; format: functional; conditions: time 14.0 day
Method in brief: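 Colonies stained 24 h with crystal violet in methanol/formaldehyde/PBS, washed, extracted with 10% acetic acid and read at A570 nm. Compared against DMSO control.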

U-251 [2] = test: Inhibition of anchorage-independent colony formation in human U251 cells at 10 uM incubated for 14 days by crystal violet staining based soft agar colony formation assay; format: functional, cell-based; conditions: time 14.0 day
Method in brief: (§1)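 Soft agar assay: 2.0×10^3 U251 cells in complete medium with 0.3% agar over a 0.6% bottom agar layer. Treated with compounds at 1-100 μM for 14 days, 37 °C, 5% CO2. Colonies stained with crystal violet for 24 h, whole wells photographed and colonies counted against DMSO control; n = 3.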

U-251 [3] = test: Inhibition of cell invasion in human U251 cells at 10 uM incubated for 48 hrs by Boyden chamber method; format: functional
Method in brief: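 Boyden chamber invasion: U251 cells serum-starved 24 h, then 2.5×10^5 cells seeded in 8-μm ECMatrix-coated transwells. Treated with compound at 1 or 10 μM for 48 h at 37 °C. Invasion ratio from relative fluorescence.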

U-251 [4] = test: Inhibition of anchorage-independent colony formation in human U251 cells at 100 uM incubated for 14 days by crystal violet staining based soft agar colony formation assay; format: functional; conditions: time 14.0 day; method in brief: as §1
U-251 [5] = test: Inhibition of cell migration in human U251 cells at 10 uM incubated for 18 hrs by wound healing assay; format: functional
Method in brief: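 U251 monolayer, 2.0×10^5 cells/well, plated overnight, then scratched and washed with PBS. Wound area imaged before and after incubation; migration ratio taken from migrated area. One-way ANOVA.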

Anoctamin-1 [6] = molecular target: T1, Anoctamin-1 (Mus musculus, UniProt Q8BHY3); test: Inhibition of GFP-fused mouse ANO1 channel expressed in HEK293A cells assessed as inhibition of ATP-induced channel current amplitude at membrane potential of +80 mV by patch clamp electrophysiology assay; format: cell-based, HEK293-A
T1 sequence (Q8BHY3 whole entry): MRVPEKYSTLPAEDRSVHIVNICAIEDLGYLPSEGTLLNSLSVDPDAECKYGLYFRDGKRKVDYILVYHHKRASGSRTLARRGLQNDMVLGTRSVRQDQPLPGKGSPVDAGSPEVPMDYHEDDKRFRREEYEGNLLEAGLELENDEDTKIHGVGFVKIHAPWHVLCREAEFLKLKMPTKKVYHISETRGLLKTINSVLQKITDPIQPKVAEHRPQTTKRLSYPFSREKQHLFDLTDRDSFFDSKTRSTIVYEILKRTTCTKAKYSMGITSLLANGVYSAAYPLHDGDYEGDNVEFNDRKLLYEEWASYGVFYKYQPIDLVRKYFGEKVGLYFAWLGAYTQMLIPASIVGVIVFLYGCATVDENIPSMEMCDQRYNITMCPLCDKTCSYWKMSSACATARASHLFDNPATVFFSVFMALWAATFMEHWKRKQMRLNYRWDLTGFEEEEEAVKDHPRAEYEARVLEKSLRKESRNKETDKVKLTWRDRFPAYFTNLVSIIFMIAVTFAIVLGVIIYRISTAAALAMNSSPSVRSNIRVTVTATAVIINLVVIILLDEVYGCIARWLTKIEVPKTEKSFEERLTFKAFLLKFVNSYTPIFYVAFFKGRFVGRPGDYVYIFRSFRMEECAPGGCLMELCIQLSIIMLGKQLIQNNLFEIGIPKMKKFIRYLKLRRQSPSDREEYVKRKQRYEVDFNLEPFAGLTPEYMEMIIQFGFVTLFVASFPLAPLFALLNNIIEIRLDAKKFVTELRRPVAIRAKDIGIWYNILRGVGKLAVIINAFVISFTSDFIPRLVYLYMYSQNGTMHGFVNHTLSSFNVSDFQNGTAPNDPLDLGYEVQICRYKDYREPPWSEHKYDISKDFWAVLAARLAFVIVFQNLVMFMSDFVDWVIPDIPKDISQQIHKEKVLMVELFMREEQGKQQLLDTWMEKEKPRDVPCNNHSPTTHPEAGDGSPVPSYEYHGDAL
Method in brief: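 Whole-cell recording at room temperature in HEK293A cells transfected with GFP-mANO1, GFP-mANO2 or GFP-mTTYH1. 1 s ramps from +80 to -80 mV, holding potential -10 mV. For ANO1/ANO2: pipette CsCl 146 mM with Ca-EGTA-NMDG, pH 7.3; bath NaCl-based, pH 7.3. For TTYH1: Tris-aspartate pipette (pH 7.2) and Tris-HCl bath (pH 7.4), with […] and BaCl2 added to block K+ channels, and hypotonic (220 mOsm/kg) bath. Washout recordings assessed reversibility.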

U-87 MG [7] = test: Antiproliferative activity against human U87MG cells overexpressing ANO1 assessed as reduction in cell viability measured after 72 hrs by Celltiter-glo assay; format: functional, U-87MG ATCC
Method in brief: (§2)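 5.0×10^3 cells/well seeded, overnight, then compounds added as 1:4 serial dilutions in DMSO; viability read after 72 h with CellTiter-Glo luminescence. GI50 from fitted dose-response curves; triplicate wells, SD from three independent experiments. DMEM for U251 and U138, MEM for U87MG, both with 10% FBS and pen/strep, 37 °C, 5% CO2.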

U-251 [8] = test: Antiproliferative activity against human U251 cells overexpressing ANO1 assessed as reduction in cell viability measured after 72 hrs by Celltiter-glo assay; format: functional; method in brief: as §2
[9] = Antiproliferative activity against mouse primary astrocytes assessed as reduction in cell viability at 100 uM measured after 72 hrs by Celltiter-Glo luminescent assay; format: cell-based, Astrocyte
Method in brief: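 Primary astrocytes isolated from adult mouse brain by a previously reported method. 5.0×10^3 cells/well, compound as 1:4 serial DMSO dilutions, CellTiter-Glo viability at 72 h.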

U138-MG [10] = test: Antiproliferative activity against human U138 cells overexpressing ANO1 assessed as reduction in cell viability measured after 72 hrs by Celltiter-glo assay; format: functional; method in brief: as §2
[11] = molecular target: T2, Anoctamin-1 (Homo sapiens) (UniProt Q5XXA6); test: Inhibition of human ANO1 channel expressed in HEK293 cells at 10 uM incubated for 10 mins by FLIPR assay relative to control; format: cell-based
T2 sequence (whole entry): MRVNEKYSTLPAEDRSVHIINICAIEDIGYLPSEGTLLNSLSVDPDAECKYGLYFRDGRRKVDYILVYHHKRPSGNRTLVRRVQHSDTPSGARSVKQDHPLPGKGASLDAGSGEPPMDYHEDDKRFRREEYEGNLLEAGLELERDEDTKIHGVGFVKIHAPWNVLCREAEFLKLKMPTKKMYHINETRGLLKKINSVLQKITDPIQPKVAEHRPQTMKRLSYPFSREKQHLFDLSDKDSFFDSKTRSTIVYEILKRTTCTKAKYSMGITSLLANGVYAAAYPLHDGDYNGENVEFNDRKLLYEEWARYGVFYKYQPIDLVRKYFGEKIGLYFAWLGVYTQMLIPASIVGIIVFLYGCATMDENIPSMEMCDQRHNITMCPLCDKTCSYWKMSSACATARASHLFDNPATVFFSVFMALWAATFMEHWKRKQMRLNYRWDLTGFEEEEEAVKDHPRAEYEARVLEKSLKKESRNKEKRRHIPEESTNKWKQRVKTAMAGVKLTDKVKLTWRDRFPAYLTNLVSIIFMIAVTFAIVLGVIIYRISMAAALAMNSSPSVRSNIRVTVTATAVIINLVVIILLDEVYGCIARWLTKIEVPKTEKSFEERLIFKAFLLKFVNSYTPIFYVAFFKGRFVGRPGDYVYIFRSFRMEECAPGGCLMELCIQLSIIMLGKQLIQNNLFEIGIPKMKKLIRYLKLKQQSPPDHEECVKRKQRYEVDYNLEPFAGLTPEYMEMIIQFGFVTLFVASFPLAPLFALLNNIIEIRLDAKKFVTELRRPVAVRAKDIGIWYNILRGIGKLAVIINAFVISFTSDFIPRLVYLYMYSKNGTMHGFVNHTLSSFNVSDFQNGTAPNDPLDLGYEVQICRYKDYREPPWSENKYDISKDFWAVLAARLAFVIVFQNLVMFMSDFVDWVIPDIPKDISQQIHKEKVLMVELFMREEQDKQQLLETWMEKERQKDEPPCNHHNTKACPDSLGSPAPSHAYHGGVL
Method in brief: (§3)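 HEK293 cells expressing human ANO1, 50,000 cells/well, plated overnight. Loaded with FLIPR Red membrane-potential dye in HEPES-buffered saline (pH 7.4) for 40-60 min at room temperature. Compound added for 10 min at room temperature, final DMSO 0.5%.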

Anoctamin-1 [12] = molecular target: T3, Anoctamin-1 (Homo sapiens, UniProt Q5XXA6); test: Inhibition of human ANO1 channel expressed in HEK293 cells incubated for 10 mins by FLIPR assay; format: cell-based; method in brief: as §3
T3 sequence (Q5XXA6 whole entry): T2 sequence (whole entry)

U-87 MG [13] = test: Antiproliferative activity against human U87MG cells overexpressing ANO1 assessed as reduction in cell viability at 100 uM measured after 72 hrs by Celltiter-glo assay; format: functional, U-87MG ATCC; method in brief: as §2
U138-MG [14] = test: Antiproliferative activity against human U138 cells overexpressing ANO1 assessed as reduction in cell viability at 100 uM measured after 72 hrs by Celltiter-glo assay; format: functional; method in brief: as §2

Structure (SMILES): Cc1ccccc1NC(=O)c1c(NC(=O)C(F)(F)Br)sc2c1CCCCC2
inhibition (U-251 [1]): inactive
inhibition (U-251 [2]): inactive
inhibition at 10 µM (U-251 [3]): 11.7%
inhibition (U-251 [4]): inactive
inhibition at 10 µM (U-251 [5]): 16.7%
IC50 (Anoctamin-1 [6]): 50 nM
GI50 (U-87 MG [7]): 48 µM
GI50 (U-251 [8]): 45.3 µM
inhibition at 72 h, 100 µM [9]: < 50%
GI50 (U138-MG [10]): 29.4 µM

Structure (SMILES): Cc1ncsc1C(=O)NC(=S)Nc1sc2c(c1C(N)=O)CCC2
inhibition [11]: < 10%

Structure (SMILES): COc1ccccc1/C=N/NC(=O)COc1ccc(Cl)cc1C
IC50 (Anoctamin-1 [6]): 30 nM

Structure (SMILES): NC(=O)c1c(NC(=S)NC(=O)c2ccco2)sc2c1CCC2
inhibition [11]: < 10%

Structure (SMILES): CC(C)(C)C1CCc2c(sc(NC(=O)c3ccccc3)c2C(N)=O)C1 (configuration not stated)
inhibition [11]: 22%

Structure (SMILES): NC(=O)c1c(NC(=S)NC(=O)c2ccccc2)sc2c1CCCCC2
inhibition [11]: 21.1%

Structure (SMILES): CC(C)(C)C(=O)Nc1sc2c(c1C(N)=O)CCC2
inhibition [11]: 12.5%

Structure (SMILES): NC(=O)c1ccsc1NC(=O)c1ccco1
inhibition [11]: 39.5%

Structure (SMILES): NC(=O)c1ccsc1N
inhibition [11]: < 10%

Structure (SMILES): NC(=O)c1c(NC(=O)c2ccco2)sc2c1CCCCC2
inhibition [11]: < 10%

More lines, main results first:

inhibition [11]: 70.5%
IC50 (Anoctamin-1 [12]): 2830 nM
IC50 (Anoctamin-1 [6]): 2630 nM
GI50 (U-87 MG [7]): 26 µM
GI50 (U-251 [8]): 24.4 µM
Structure (SMILES): NC(=O)c1c(NC(=S)NC(=O)c2ccccc2)sc2c1CCC2
GI50 (U138-MG [10]): 17.1 µM

inhibition [11]: 76.7%
IC50 (Anoctamin-1 [12]): 2290 nM
IC50 (Anoctamin-1 [6]): 3120 nM
GI50 (U-251 [8]): 94.6 µM
Structure (SMILES): NC(=O)c1c(NC(=S)NC(=O)c2ccccc2Cl)sc2c1CCC2
inhibition at 100 µM (U-87 MG [13]): < 50%
inhibition at 72 h, 100 µM [9]: < 50%
inhibition at 100 µM (U138-MG [14]): < 50%

inhibition [11]: < 10%
Structure (SMILES): NC(=O)c1c(NC(=S)NC(=O)c2ccc(C(F)(F)F)cc2)sc2c1CCC2

inhibition [11]: < 10%
Structure (SMILES): COc1ccc(C(=O)NC(=S)Nc2sc3c(c2C(N)=O)CCC3)cc1OC

inhibition [11]: 16.3%
Structure (SMILES): NC(=O)c1c(NC(=S)NC(=O)c2ccc3c(c2)OCO3)sc2c1CCC2

inhibition [11]: 26.7%
Structure (SMILES): NC(=O)c1c(NC(=S)NC(=O)c2cccc(C(F)(F)F)c2)sc2c1CCC2

inhibition [11]: 46.1%
Structure (SMILES): COc1cc(OC)cc(C(=O)NC(=S)Nc2sc3c(c2C(N)=O)CCC3)c1
